ChEMBL document CHEMBL1154855 (Eur J Med Chem, 2010)
≈ marks a conversion by molar mass, not a printed value.

Tests used:
[1] = tested on: Human immunodeficiency virus 1; assay: Antiviral activity against HIV1 3B-infected in human MT4 cells assessed as protection from virus-induced cytopathogenicity after 5 days by MTT assay; type: functional, organism-based; conditions: Human immunodeficiency virus 1, 3B, MT4, 120 h
Method in brief: (§1)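 MT-4 cells at 3 × 10^4 per well were infected with HIV (IIIB or ROD) at 50% cell culture infective doses. Graded compound concentrations were added immediately after infection. Plates were incubated for 5 days at 37 °C and viable cells were counted by MTT.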

[2] = tested on: Human immunodeficiency virus 2; assay: Antiviral activity against HIV2 ROD infected in human MT4 cells assessed as protection from virus-induced cytopathogenicity after 5 days by MTT assay; type: functional, organism-based; conditions: Human immunodeficiency virus 2, ISOLATE ROD, MT4, 120 h; method in brief: as §1
[3] = Cytotoxicity against HIV2 ROD infected human MT4 cells by MTT assay; type: cell-based; conditions: MT4 cells infected with HIV-2 ROD
Method in brief: (§2)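 MT-4 cells (3 × 10^4 per well) were cultured in microdilution trays with various concentrations of compound, then incubated 5 days at 37 °C, and viable cell number was read by MTT.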

[4] = Selectivity index, ratio of CC50 for HIV2 ROD infected human MT4 cells to IC50 for […] ROD; type: functional
HeLa [5] = assay: Cytotoxicity against VSV infected human HeLa cells by trypan blue exclusion method; type: cell-based; conditions: hela
Method in brief: (§3)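 Uninfected confluent cultures were run in parallel with the infected cultures. Medium was replaced by 1 ml maintenance medium with serial compound concentrations; cell controls received no compound. Cultures were incubated at 37 °C. After 2 and 7 days, compound was withdrawn and viability was determined by trypan blue exclusion.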

HeLa [6] = assay: Cytotoxicity against Human coxsackievirus B4 infected human HeLa cells by trypan blue exclusion method; type: cell-based; conditions: hela; method in brief: as §3
HeLa [7] = assay: Cytotoxicity against Respiratory syncytial virus infected human HeLa cells by trypan blue exclusion method; type: cell-based; conditions: hela; method in brief: as §3
HEL [8] = assay: Cytotoxicity against Herpes simplex virus 1 KOS infected HEL cells by trypan blue exclusion method; type: cell-based; conditions: human, hel; method in brief: as §3
HEL [9] = assay: Cytotoxicity against Herpes simplex virus 2 G infected HEL cells by trypan blue exclusion method; type: cell-based; conditions: human, hel; method in brief: as §3
HEL [10] = assay: Cytotoxicity against Vaccinia virus infected HEL cells by trypan blue exclusion method; type: cell-based; conditions: human, hel; method in brief: as §3
HEL [11] = assay: Cytotoxicity against VSV infected HEL cells by trypan blue exclusion method; type: cell-based; conditions: human, hel; method in brief: as §3
HEL [12] = assay: Cytotoxicity against acyclovir-sensitive Herpes simplex virus 1 KOS infected HEL cells by trypan blue exclusion method; type: cell-based; conditions: human; method in brief: as §3
Vero [13] = assay: Cytotoxicity against PIV 3 infected african green monkey Vero cells by trypan blue exclusion method; type: cell-based; conditions: chlorocebus sabaeus, vero; method in brief: as §3
Vero [14] = assay: Cytotoxicity against Reovirus 1 infected african green monkey Vero cells by trypan blue exclusion method; type: cell-based; conditions: chlorocebus sabaeus, vero; method in brief: as §3
Vero [15] = assay: Cytotoxicity against Sindbis virus infected african green monkey Vero cells by trypan blue exclusion method; type: cell-based; conditions: chlorocebus sabaeus, vero; method in brief: as §3
Vero [16] = assay: Cytotoxicity against Human coxsackievirus B4 infected african green monkey Vero cells by trypan blue exclusion method; type: cell-based; conditions: chlorocebus sabaeus, vero; method in brief: as §3
Vero [17] = assay: Cytotoxicity against Punta Toro virus infected african green monkey Vero cells by trypan blue exclusion method; type: cell-based; conditions: chlorocebus sabaeus, vero; method in brief: as §3
[18] = Cytotoxicity against Feline coronavirus infected cat CRFK cells by trypan blue exclusion method; type: cell-based, Felis catus; conditions: crfk; method in brief: as §3
[19] = Cytotoxicity against Feline herpesvirus infected cat CRFK cells by trypan blue exclusion method; type: cell-based, Felis catus; conditions: crfk; method in brief: as §3
MDCK [20] = assay: Cytotoxicity against Influenza A virus subtype H3N2 infected MDCK cells by trypan blue exclusion method; type: cell-based, Canis lupus familiaris; conditions: dog
MDCK [21] = assay: Cytotoxicity against Influenza B virus infected MDCK cells by trypan blue exclusion method; type: cell-based, Canis lupus familiaris; conditions: dog
[22] = Cytotoxicity against HIV1 3B-infected human MT4 cells by MTT assay; type: cell-based; conditions: MT4 cells infected with HIV-1 3B; method in brief: as §2
Coxsackievirus B4 [23] = assay: Antiviral activity against Human coxsackievirus B4 infected in human HeLa cells assessed as protection from virus-induced cytopathogenicity after 2 days by MTT assay; type: functional, organism-based; conditions: Enterovirus B, 48 h
[24] = tested on: Mammalian orthoreovirus 1; assay: Antiviral activity against Reovirus 1 infected in african green monkey Vero cells assessed as protection from virus-induced cytopathogenicity after 6 to 7 days by MTT assay; type: functional, organism-based; conditions: Mammalian orthoreovirus 1, Vero
[25] = tested on: Vesicular stomatitis virus; assay: Antiviral activity against VSV infected in human HeLa cells assessed as protection from virus-induced cytopathogenicity after 1 to 2 days by MTT assay; type: functional, organism-based
Streptococcus viridans = assay: Antibacterial activity against Streptococcus viridans after 24 hrs by broth microdilution method; type: functional
Method in brief: (§4)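 Clinical isolates. Each dilution received 100 μl of 0.5 McFarland fresh culture. Solvent (DMSO), growth and standard controls were included. Tubes were incubated at 37 °C for 24 h. MIC is the highest dilution showing no turbidity. Tests were run in triplicate, with at least two repetitions.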

Escherichia coli = assay: Antibacterial activity against Escherichia coli after 24 hrs by broth microdilution method; type: functional; method in brief: as §4
Klebsiella pneumoniae = assay: Antibacterial activity against Klebsiella pneumoniae after 24 hrs by broth microdilution method; type: functional; method in brief: as §4
Proteus mirabilis = assay: Antibacterial activity against Proteus mirabilis after 24 hrs by broth microdilution method; type: functional; method in brief: as §4
[26] = tested on: Respiratory syncytial virus; assay: Antiviral activity against Respiratory syncytial virus infected in human HeLa cells assessed as protection from virus-induced cytopathogenicity after 4 days by MTT assay; type: functional, organism-based; conditions: 96 h
Human alphaherpesvirus 1 [27] = assay: Antiviral activity against Herpes simplex virus 1 KOS infected in HEL cells assessed as protection from virus-induced cytopathogenicity after 2 to 3 days by MTT assay; type: functional, organism-based; conditions: Human alphaherpesvirus 1, KOS
Human alphaherpesvirus 2 = assay: Antiviral activity against Herpes simplex virus 2 G infected in HEL cells assessed as protection from virus-induced cytopathogenicity after 2 to 3 days by MTT assay; type: functional, organism-based; conditions: Human alphaherpesvirus 2, strain G
[28] = tested on: Vesicular stomatitis virus; assay: Antiviral activity against VSV infected in HEL cells assessed as protection from virus-induced cytopathogenicity after 1 to 2 days by MTT assay; type: functional, organism-based
Human alphaherpesvirus 1 [29] = assay: Antiviral activity against acyclovir-sensitive Herpes simplex virus 1 KOS infected in HEL cells assessed as protection from virus-induced cytopathogenicity after 2 to 3 days by MTT assay; type: functional, organism-based; conditions: Human alphaherpesvirus 1, KOS
Human respirovirus 3 = assay: Antiviral activity against PIV 3 infected in african green monkey Vero cells assessed as protection from virus-induced cytopathogenicity after 6 to 7 days by MTT assay; type: functional, organism-based; conditions: Human respirovirus 3, Vero
Sindbis virus = assay: Antiviral activity against Sindbis virus infected in african green monkey Vero cells assessed as protection from virus-induced cytopathogenicity after 2 to 3 days by MTT assay; type: functional, organism-based
Coxsackievirus B4 [30] = assay: Antiviral activity against Human coxsackievirus B4 infected in african green monkey Vero cells assessed as protection from virus-induced cytopathogenicity after 2 days by MTT assay; type: functional, organism-based; conditions: Enterovirus B, 48 h
Punta Toro virus = assay: Antiviral activity against Punta Toro virus infected in african green monkey Vero cells assessed as protection from virus-induced cytopathogenicity by MTT assay; type: functional, organism-based
Feline coronavirus = assay: Antiviral activity against Feline coronavirus infected in cat CRFK cells assessed as protection from virus-induced cytopathogenicity by MTT assay; type: functional, organism-based; conditions: Alphacoronavirus 1, CRFK
Felid alphaherpesvirus 1 = assay: Antiviral activity against Feline herpesvirus infected in cat CRFK cells assessed as protection from virus-induced cytopathogenicity by MTT assay; type: functional, organism-based; conditions: Felid alphaherpesvirus 1, CRFK
Influenza A virus [31] = assay: Antiviral activity against Influenza A virus H1N1 infected in MDCK cells assessed as protection from virus-induced cytopathogenicity after 6 to 7 days by MTT assay; type: functional, organism-based
Influenza A virus [32] = assay: Antiviral activity against Influenza A virus H3N2 infected in MDCK cells assessed as protection from virus-induced cytopathogenicity after 6 to 7 days by MTT assay; type: functional, organism-based
Influenza B virus = assay: Antiviral activity against Influenza B virus infected in MDCK cells assessed as protection from virus-induced cytopathogenicity after 6 to 7 days by MTT assay; type: functional, organism-based
in vitro = conditions: human, HeLa cells

## COc1cc(/C=C/C(=O)CC(=O)/C=C/c2ccc(OC(=O)[C@H](Cc3ccccc3)NC(=O)[C@@H](N)Cc3c[nH]c4ccccc34)c(OC)c2)ccc1OC(=O)[C@H](Cc1ccccc1)NC(=O)[C@@H](N)Cc1c[nH]c2ccccc12
[1]
  IC50: 94 nM
[2]
  IC50: 107 nM
[3]
  CC50: > 107 nM
[4]
  Ratio CC50/IC50: <1
HeLa [5]
  CC50: 96 nM
HeLa [6]
  CC50: 96 nM
HeLa [7]
  CC50: 96 nM
HEL [8]
  CC50: 96 nM
HEL [9]
  CC50: 19 nM
HEL [10]
  CC50: 19 nM
HEL [11]
  CC50: 19 nM
HEL [12]
  CC50: 19 nM
Vero [13]
  CC50: 19 nM
Vero [14]
  CC50: 96 nM
Vero [15]
  CC50: 96 nM
Vero [16]
  CC50: 96 nM
Vero [17]
  CC50: 96 nM
[18]
  CC50: > 96 nM
[19]
  CC50: > 96 nM
MDCK [20]
  CC50: 46 nM
MDCK [21]
  CC50: 46 nM
[22]
  CC50: > 94 nM
Coxsackievirus B4 [23]
  EC50: > 19 nM
[24]
  EC50: > 19 nM
[25]
  EC50: 11 nM
Streptococcus viridans
  MIC: 0.43 µM (≈ 0.445 µg/mL)
Escherichia coli
  MIC: 0.43 µM (≈ 0.445 µg/mL)
Klebsiella pneumoniae
  MIC: 0.43 µM (≈ 0.445 µg/mL)
Proteus mirabilis
  MIC: 0.43 µM (≈ 0.445 µg/mL)
[26]
  EC50: > 19 nM
Human alphaherpesvirus 1 [27]
  EC50: > 19 nM
Human alphaherpesvirus 2
  EC50: > 38 nM
[28]
  EC50: > 38 nM
Human alphaherpesvirus 1 [29]
  EC50: > 38 nM
Human respirovirus 3
  EC50: > 38 nM
Sindbis virus
  EC50: > 19 nM
Coxsackievirus B4 [30]
  EC50: > 19 nM
Punta Toro virus
  EC50: > 19 nM
Feline coronavirus
  EC50: > 96 nM
Felid alphaherpesvirus 1
  EC50: > 96 nM
Influenza A virus [31]
  EC50: > 96 nM
Influenza A virus [32]
  EC50: > 96 nM
Influenza B virus
  EC50: > 96 nM
In vitro
  selectivity ratio: 9
